Data taken from ChEMBL document CHEMBL2407081, “Discovery of potent, isoform-selective inhibitors of histone deacetylase containing chiral heterocyclic capping groups and a N-(2-aminophenyl)benzamide binding unit” (J Med Chem, 2013).
≈ marks a conversion by molar mass, not a printed value. Calls of active or inactive are those of the source. The calls are words filed in the database; no cut-off is given here.

How the values were obtained:
HeLa [1] = assay: Induction of apoptosis in human HeLa cells assessed as PARP cleavage at 1 to 10 uM after 24 hrs by Western blot analysis; assay type: functional, cell-based
[2] = Permeability of the compound by PAMPA; assay type: ADME; conditions: read-out: permeability
HeLa [3] = assay: Cell cycle arrest in human HeLa cells assessed as accumulation at G2/M phase at 10 uM after 24 hrs by FITC/propidium iodide staining-based FACS flow cytometric analysis; assay type: functional
How it was run: (§1)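 HeLa and Jurkat human cells were cultured for 24 h with compound at two concentrations. The control was an equal volume of the DMSO diluent. Cellular DNA and protein content were then measured by flow cytometry, and the percentage of cells in sub-G1, G0/G1, S and G2/M was read out.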

Jurkat [4] = assay: Cell cycle arrest in human Jurkat cells assessed as accumulation at S phase at 1 uM after 24 hrs by FITC/propidium iodide staining-based FACS flow cytometric analysis (reference value: 22.3%); assay type: functional; how it was run: as §1
[5] = Kinetic solubility of the compound; assay type: physicochemical; conditions: read-out: Kinetic_solubility
How it was run: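 Solubility was measured by chemiluminescent nitrogen detection.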

DU-145 = assay: Cytotoxicity against human DU145 cells assessed as growth inhibition by measuring cellular ATP level after 72 hrs by cell-titer glo assay; assay type: functional, cell-based; conditions: DU-145, 72 h
[6] = molecular target: T1, Protein deacetylase HDAC6 (Homo sapiens, UniProt Q9UBN7); assay: Inhibition of recombinant His-tagged HDAC6 (unknown origin) using Fluor-de-Lys SIRT1 as substrate incubated for 3 hrs prior to substrate addition measured after 60 mins by fluorescence plate reader analysis
T1 sequence (Q9UBN7 whole entry): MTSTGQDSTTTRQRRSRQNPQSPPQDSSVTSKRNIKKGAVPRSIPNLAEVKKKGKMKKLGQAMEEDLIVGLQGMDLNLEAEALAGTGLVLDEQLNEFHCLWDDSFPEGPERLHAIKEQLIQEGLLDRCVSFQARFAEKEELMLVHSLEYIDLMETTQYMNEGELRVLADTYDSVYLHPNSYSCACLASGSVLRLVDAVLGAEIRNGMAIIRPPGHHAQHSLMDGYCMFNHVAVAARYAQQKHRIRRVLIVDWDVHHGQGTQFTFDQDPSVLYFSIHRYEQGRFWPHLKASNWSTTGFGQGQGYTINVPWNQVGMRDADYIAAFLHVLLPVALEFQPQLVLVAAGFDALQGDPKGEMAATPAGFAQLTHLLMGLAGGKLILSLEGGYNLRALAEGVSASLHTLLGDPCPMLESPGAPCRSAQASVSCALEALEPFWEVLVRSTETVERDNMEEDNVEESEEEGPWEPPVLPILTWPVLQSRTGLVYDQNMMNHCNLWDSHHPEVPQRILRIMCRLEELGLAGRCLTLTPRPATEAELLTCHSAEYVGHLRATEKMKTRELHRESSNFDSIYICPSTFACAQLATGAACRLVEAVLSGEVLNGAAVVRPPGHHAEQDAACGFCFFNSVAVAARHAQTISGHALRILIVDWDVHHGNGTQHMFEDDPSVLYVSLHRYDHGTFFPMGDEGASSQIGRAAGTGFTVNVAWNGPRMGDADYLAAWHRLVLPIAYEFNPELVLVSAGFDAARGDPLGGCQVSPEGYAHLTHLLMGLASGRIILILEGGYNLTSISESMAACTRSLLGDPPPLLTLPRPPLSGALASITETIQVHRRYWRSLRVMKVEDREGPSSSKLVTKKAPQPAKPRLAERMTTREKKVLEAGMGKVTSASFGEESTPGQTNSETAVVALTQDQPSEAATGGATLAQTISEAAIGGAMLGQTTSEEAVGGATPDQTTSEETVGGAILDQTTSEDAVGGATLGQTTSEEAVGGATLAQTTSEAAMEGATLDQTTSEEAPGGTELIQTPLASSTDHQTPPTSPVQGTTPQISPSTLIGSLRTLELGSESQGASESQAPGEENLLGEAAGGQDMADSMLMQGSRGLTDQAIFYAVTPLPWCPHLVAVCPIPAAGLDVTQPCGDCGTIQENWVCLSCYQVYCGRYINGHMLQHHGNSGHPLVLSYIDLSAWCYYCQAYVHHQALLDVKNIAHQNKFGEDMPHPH

[7] = molecular target: Histone deacetylase 3/NCoR1 (Homo sapiens, UniProt O15379); assay: Inhibition of recombinant HDAC3-NCoR1 (unknown origin) using MAL as substrate incubated for 3 hrs prior to substrate addition measured after 60 mins by fluorescence plate reader analysis; assay type: protein-complex assay
Jurkat [8] = assay: Cell cycle arrest in human Jurkat cells assessed as accumulation at sub-G1 phase at 10 uM after 24 hrs by FITC/propidium iodide staining-based FACS flow cytometric analysis (reference value: 2%); assay type: functional; how it was run: as §1
Histone deacetylase 8 = molecular target: T2, Histone deacetylase 8 (Homo sapiens, UniProt Q9BY41); assay: Inhibition of recombinant HDAC8 (unknown origin) expressed in Escherichia coli BL21 using MAL as substrate incubated for 15 mins prior to substrate addition measured after 60 mins by fluorescence plate reader analysis
T2 sequence (Q9BY41 whole entry): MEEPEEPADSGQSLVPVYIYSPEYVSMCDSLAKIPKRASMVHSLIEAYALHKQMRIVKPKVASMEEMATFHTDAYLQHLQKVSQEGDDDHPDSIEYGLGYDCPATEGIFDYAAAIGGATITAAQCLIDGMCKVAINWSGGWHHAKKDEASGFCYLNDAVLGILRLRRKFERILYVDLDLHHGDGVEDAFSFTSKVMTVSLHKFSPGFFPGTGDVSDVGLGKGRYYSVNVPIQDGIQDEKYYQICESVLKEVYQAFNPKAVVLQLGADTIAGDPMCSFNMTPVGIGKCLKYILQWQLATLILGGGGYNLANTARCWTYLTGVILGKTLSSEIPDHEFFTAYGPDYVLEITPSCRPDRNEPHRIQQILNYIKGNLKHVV

Jurkat [9] = assay: Cell cycle arrest in human Jurkat cells assessed as accumulation at G0/G1 phase at 10 uM after 24 hrs by FITC/propidium iodide staining-based FACS flow cytometric analysis (reference value: 69.5%); assay type: functional; how it was run: as §1
Jurkat [10] = assay: Induction of apoptosis in human Jurkat cells assessed as PARP cleavage at 1 to 10 uM after 24 hrs by Western blot analysis; assay type: functional, cell-based
Jurkat [11] = assay: Cell cycle arrest in human Jurkat cells assessed as accumulation at G2/M phase at 1 uM after 24 hrs by FITC/propidium iodide staining-based FACS flow cytometric analysis (reference value: 14.4%); assay type: functional; how it was run: as §1
Histone deacetylase 1 = Histone deacetylase 1 (Homo sapiens, UniProt Q13547); assay: Inhibition of recombinant C-terminal FLAG-tagged HDAC1 (unknown origin) expressed in Escherichia coli BL21 using MAL as substrate incubated for 1 hr prior to substrate addition measured after 60 mins by fluorescence plate reader analysis
MCF7 = assay: Cytotoxicity against human MCF7 cells assessed as growth inhibition by measuring cellular ATP level after 72 hrs by cell-titer glo assay; assay type: functional, cell-based; conditions: MCF7, 72 h
Histone deacetylase 2 = Histone deacetylase 2 (Homo sapiens, UniProt Q92769); assay: Inhibition of recombinant His-tagged HDAC2 (1 to 488) (unknown origin) using MAL as substrate incubated for 3 hrs prior to substrate addition measured after 60 mins by fluorescence plate reader analysis
Cytochrome P450 2C9 = Cytochrome P450 2C9 (Homo sapiens, UniProt P11712); assay: Inhibition of CYP2C9 (unknown origin); assay type: ADME
Sequence of Cytochrome P450 2C9 (P11712 whole entry): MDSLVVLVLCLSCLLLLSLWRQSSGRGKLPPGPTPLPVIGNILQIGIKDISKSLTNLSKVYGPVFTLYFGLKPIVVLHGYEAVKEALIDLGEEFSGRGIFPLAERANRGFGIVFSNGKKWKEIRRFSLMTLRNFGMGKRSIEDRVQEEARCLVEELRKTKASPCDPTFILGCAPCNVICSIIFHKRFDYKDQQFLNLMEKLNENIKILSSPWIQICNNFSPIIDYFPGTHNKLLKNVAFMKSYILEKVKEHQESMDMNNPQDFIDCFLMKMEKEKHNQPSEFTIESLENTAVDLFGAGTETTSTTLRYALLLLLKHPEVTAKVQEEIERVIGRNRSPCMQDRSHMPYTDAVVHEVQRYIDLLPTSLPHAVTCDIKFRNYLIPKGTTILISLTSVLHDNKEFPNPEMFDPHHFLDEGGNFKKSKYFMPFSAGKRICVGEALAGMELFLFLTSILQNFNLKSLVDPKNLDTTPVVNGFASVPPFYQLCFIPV

Sequence of Histone deacetylase 1 (Q13547 whole entry): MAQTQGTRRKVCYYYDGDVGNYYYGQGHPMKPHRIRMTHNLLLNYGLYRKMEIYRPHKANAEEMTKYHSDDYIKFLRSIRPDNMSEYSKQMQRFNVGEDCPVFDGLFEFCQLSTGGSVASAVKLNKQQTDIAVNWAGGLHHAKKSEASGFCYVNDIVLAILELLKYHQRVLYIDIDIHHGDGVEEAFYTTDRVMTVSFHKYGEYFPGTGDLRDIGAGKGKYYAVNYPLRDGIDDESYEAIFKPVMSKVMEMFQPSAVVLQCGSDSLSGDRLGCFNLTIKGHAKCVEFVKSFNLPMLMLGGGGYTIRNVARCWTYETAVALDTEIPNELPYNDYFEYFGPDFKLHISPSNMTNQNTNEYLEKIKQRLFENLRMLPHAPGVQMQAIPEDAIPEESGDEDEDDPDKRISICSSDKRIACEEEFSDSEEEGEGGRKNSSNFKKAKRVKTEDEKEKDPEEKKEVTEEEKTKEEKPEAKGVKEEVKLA
Sequence of Histone deacetylase 3/NCoR1 (O15379 whole entry): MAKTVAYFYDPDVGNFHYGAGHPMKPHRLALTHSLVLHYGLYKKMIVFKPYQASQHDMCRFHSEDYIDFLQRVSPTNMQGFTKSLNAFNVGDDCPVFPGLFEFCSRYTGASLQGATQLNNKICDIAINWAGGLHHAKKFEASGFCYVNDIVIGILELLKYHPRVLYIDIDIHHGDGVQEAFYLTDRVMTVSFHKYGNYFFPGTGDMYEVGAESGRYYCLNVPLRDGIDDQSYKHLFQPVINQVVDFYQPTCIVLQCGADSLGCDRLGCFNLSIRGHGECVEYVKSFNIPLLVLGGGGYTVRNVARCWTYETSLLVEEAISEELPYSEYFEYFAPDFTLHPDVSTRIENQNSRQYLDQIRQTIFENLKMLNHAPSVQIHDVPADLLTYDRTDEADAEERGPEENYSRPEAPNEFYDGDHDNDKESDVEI
Sequence of Histone deacetylase 3/NCoR1 (O75376 whole entry, further chain): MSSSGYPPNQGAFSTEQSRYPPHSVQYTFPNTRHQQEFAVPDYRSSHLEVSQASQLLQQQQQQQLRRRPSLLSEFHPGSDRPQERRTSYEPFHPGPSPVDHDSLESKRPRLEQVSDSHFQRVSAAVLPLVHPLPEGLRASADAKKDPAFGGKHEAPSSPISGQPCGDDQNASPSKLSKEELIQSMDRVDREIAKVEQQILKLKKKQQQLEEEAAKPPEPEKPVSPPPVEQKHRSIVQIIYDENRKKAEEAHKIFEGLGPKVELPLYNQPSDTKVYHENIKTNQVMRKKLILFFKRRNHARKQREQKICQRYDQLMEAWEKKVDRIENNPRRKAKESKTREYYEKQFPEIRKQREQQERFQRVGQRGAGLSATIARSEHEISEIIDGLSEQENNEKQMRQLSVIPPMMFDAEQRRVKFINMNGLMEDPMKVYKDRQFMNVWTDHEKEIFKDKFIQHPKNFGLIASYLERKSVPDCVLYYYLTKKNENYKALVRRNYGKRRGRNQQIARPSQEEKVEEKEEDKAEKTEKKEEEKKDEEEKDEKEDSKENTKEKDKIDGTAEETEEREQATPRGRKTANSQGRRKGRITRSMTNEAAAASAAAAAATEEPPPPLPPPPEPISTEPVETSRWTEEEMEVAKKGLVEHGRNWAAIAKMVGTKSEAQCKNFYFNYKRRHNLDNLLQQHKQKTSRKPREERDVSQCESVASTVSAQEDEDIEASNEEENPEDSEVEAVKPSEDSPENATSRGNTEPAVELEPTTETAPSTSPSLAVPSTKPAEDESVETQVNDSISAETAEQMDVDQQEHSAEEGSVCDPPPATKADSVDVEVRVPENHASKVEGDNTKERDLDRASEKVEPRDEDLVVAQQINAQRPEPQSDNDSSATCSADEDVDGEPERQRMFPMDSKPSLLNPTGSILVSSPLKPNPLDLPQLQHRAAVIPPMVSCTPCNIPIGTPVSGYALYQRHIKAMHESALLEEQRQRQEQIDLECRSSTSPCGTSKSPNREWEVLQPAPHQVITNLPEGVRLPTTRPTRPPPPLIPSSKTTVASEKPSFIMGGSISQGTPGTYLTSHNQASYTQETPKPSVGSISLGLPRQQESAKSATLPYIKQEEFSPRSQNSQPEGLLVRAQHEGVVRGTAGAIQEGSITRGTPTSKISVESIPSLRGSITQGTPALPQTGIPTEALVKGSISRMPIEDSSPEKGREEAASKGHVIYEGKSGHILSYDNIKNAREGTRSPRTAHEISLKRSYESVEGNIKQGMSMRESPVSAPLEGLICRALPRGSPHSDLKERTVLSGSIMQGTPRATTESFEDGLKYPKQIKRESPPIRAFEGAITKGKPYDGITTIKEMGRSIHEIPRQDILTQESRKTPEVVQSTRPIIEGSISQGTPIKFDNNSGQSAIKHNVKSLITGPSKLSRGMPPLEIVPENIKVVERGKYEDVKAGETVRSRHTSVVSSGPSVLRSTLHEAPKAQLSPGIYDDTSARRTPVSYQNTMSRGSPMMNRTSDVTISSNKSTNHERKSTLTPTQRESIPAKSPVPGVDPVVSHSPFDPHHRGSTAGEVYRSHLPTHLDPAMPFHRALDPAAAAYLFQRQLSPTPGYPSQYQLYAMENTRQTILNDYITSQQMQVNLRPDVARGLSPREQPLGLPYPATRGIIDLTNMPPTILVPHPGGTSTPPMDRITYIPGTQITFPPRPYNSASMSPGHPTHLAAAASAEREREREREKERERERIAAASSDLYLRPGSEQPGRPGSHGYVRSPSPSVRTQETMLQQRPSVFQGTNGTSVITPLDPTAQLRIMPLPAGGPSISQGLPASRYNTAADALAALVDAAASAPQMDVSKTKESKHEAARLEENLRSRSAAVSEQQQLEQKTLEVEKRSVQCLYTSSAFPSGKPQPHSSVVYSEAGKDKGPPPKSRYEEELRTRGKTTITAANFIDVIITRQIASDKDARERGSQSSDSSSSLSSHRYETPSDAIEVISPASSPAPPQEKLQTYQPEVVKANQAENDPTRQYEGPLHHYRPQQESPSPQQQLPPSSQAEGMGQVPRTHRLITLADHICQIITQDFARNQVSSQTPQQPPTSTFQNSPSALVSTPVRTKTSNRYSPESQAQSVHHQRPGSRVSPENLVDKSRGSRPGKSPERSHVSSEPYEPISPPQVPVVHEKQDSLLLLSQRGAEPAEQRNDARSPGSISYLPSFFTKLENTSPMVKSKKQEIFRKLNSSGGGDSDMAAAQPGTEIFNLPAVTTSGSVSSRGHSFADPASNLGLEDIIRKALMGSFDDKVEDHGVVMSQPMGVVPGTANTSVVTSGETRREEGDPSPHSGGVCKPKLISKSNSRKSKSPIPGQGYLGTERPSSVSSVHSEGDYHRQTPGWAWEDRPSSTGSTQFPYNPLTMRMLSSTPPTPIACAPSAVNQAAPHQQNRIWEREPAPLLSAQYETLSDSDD
Sequence of Histone deacetylase 2 (Q92769 whole entry): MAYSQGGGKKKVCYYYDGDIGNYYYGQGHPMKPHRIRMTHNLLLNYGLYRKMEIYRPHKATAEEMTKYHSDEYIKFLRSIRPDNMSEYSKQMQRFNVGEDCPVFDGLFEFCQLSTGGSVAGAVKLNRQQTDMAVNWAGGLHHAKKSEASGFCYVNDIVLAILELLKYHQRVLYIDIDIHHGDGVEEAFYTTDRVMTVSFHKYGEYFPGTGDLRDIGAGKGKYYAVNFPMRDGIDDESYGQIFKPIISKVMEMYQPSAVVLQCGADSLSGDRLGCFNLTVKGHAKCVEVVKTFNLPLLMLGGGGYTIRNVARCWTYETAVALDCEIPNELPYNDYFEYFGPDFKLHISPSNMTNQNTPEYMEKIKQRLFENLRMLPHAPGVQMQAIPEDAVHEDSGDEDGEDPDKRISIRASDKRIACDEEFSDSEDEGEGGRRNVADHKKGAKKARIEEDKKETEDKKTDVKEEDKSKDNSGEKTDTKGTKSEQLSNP

Papp [2]: 51 ×10⁻⁶ cm/s
solubility kinetic [5]: 239 µM (≈ 96.2 µg/mL)
IC50 [6]: > 20 µM
IC50 [7]: 0.012 µM
IC50 (Histone deacetylase 8): 4.1 µM
IC50 (Histone deacetylase 1): 0.93 µM
IC50 (Histone deacetylase 2): 0.085 µM
IC50 (Cytochrome P450 2C9): 16 µM
Compound: Nc1ccccc1NC(=O)c1ccc(CNC2=N[C@@H](c3ccccc3)CS2)cc1
Activity (HeLa [1]): inactive
Activity (HeLa [3]): Active
Activity (Jurkat [4]): 6.2%
IC50 (DU-145): 6.4 µM
Activity (Jurkat [8]): 19.5%
Activity (Jurkat [9]): 28.5%
Activity (Jurkat [10]): Active
Activity (Jurkat [11]): 9.1%
IC50 (MCF7): 5.43 µM
